# Bioassay records from PubChem BioAssay.
# RBBP9 inhibitor: inhibitors of human serine hydrolase RBBP9. O75884. recombinant RBBP9, FP-Rh probe fluorescence polarization. inhibition, % at 7.94 µM. actives 0.2% (n = 220,000);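 active = inhibition above the campaign mean of all tested compounds plus 3 SD, cut at about 14% in these data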
# Target sequence (O75884 whole entry, looked up): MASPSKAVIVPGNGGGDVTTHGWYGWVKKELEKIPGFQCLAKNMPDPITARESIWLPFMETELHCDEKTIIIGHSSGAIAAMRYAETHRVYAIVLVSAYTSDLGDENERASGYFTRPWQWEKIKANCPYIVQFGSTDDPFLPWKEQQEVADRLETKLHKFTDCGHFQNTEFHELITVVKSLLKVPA
#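 System: RBBP9 protein / Buffer or medium: Tris/NaCl buffer pH 8.0 with 0.1% Pluronic / Probe or stimulus: Serine-hydrolase probe FP-Rh, 375 nM pre-mixing / Dosing: 7.94 µM single dose, 0.794% DMSO / Times: enzyme-compound preincubation 30 min, then probe labeling 45 min, 25 °C / Technique: fluorescence polarization (mP), excitation 525 nm, emission 598 nm / Replication: singlicate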
# PABP1 MLLE inh: blocks PAM2 peptide binding to the PABP1 MLLE domain | P11940 | GST-MLLE / FITC-PAM2 fluorescence polarization | inhibition, % at 20 µM | actives 0.36% (n = 360,000) | AID 588489; in the data active = inhibition above about 35%, passing the limit was not always enough
# eIF4H inh: inhibitors of RNA binding by human eIF4H. Q15056. eIF4H fluorescence polarization binding assay. inhibition, % at 35 µM. actives 0.94% (n = 290,000). AID 2012;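 also: calls also rest on retests at 20 µM and on dose response follow-up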
# TCR-CD3 inh: blocks the human TCR-CD3 interaction. TAMRA-labeled TCR probe fluorescence, biochemical. inhibition, % at 9.4 µM. actives 0.37% (n = 360,000). AID 651800; in the data active = inhibition above about 19%;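 also: recombinant mutant TCR 2C K166C tagged with TAMRA read by polarization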
# PABP FP inh: PABP-poly(A) binding inhibition; P11940; PABP-poly(A) RNA binding, fluorescence polarization; calls only at 35 µM; actives 1% (n = 290,000);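 also: calls also rest on retests at 20 µM and on dose response follow-up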
# A number is an active result; 0 = inactive; ? = inconclusive; - = no result given; + = active, no number. Compounds with a hit are over-represented: about 1.6% of the library has one in this group of screens. Unless noted, no rule for the calls is given here.
SMILES,RBBP9 inhibitor,PABP1 MLLE inh,eIF4H inh,TCR-CD3 inh,PABP FP inh
C=CCn1c(C)cc(C(=O)CSc2nnc(-c3cccc(S(=O)(=O)N(CC)CC)c3)o2)c1C,0,0,0,0,0
CN1CCc2c(C#N)c(N3CCCCC3)nc(NCc3ccccc3)c2C1,0,0,73.6,0,+
CC(C)NC(=O)C1CCN(Cc2cccc(Oc3ccccc3)c2)CC1,-,0,90,0,+
C[C@@H]1CN([C@H](C)CO)C(=O)c2cc(Br)cnc2O[C@H]1CN(C)C(=O)c1ccc(F)cc1,-,-,-,0,-
O=C(O)CN1C(=O)S/C(=C\c2ccc3c(c2)OCO3)C1=O,-,0,-,0,-
COC(=O)N1C[C@H](O)[C@H](O)C[C@@H]1c1ccccc1Br,-,-,-,0,-
COc1ccc(C2=Nc3cccc4cccc(c34)N2)cc1,0,0,78,0,0
CCc1nnc(NS(=O)(=O)c2ccc(NS(=O)(=O)c3ccc(NC(C)=O)cc3)cc2)s1,0,-,0,-,0
CC(=O)C1=C(C)N(CC(C)C)C(=S)NC1c1ccc(Br)cc1 (stereo not given),-,-,-,0,-
N#CC1=C2SCN(c3ccccc3)CN2C(=O)CC1c1cccs1 (stereo not given),0,0,23.0,0,+
Fc1cccc(Cl)c1C1Nc2cccc3cccc(c23)N1,-,0,95.6,0,+
O=c1cc(-c2ccccc2Cl)oc2ccc([N+](=O)[O-])c(O)c12,0,0,0,0,0
O=C1C2CC=C(Cl)CC2C(=O)N1CN(Cc1ccco1)CN1C(=O)C2CC=C(Cl)CC2C1=O (stereo not given),0,0,65.8,0,+
C=C(C)C(=O)Nc1ccc2c(c1)OCCOCCOCCO2,0,0,90.2,0,+
CC(C)N1C(=O)S/C(=C\c2ccc(-c3ccc(Cl)c(C(=O)O)c3)o2)C1=O,-,0,0,0,0
COc1cccc(-n2c(=S)sc3c(=O)n(-c4ccccc4OC)c(=S)[nH]c32)c1,0,41,0,0,0
COCCCNc1nc2ccccc2nc1NS(=O)(=O)c1cccc(Cl)c1,-,43,0,0,0
Cn1cc(CCOCc2ccc(Br)cc2)c2ccccc21,-,-,-,0,-
Cc1cc(=O)n2nc(-c3ccccc3)sc2n1,0,0,56.5,0,+
COC(=O)[C@@H](Cc1ccc(O)cc1)NC(=O)[C@H]1O[C@@H](n2cnc3c(=O)[nH]c(N)nc32)[C@H](O)[C@@H]1O,-,-,-,0,-
COC(=O)C1=C(C)N(Cc2ccc(Cl)cc2)C(=S)NC1c1ccc(Br)cc1 (stereo not given),-,-,-,0,-
CN(C)c1oc(-c2ccccc2[N+](=O)[O-])nc1C#N,0,42,0,0,0
CCOC1=C2CN(S(=O)(=O)c3ccccc3)[C@@H](c3ccccc3)C[C@H]2[C@H]2C(=O)N(c3ccccc3)C(=O)[C@H]2C1,-,-,-,0,-
CC(C)(C)NC(=S)NNC(=O)[C@H]1C[C@@H]1c1ccccc1,0,0,0,0,0
Cc1sc(NC(=O)CCl)c(C(=O)c2ccccc2)c1C,0,37,0,0,0
SMILES,RBBP9 inhibitor,PABP1 MLLE inh,eIF4H inh,TCR-CD3 inh,PABP FP inh
O=C(N/N=C/c1ccc(OC(=O)c2ccccc2Cl)cc1)c1cc(O)cc(O)c1,-,0,92,0,+
Cc1nc2cc(NC(=O)C3COc4ccccc4O3)ccc2s1 (stereo not given),0,0,0,0,+
COc1ccc2nc(N3CCCCC3)c(C#N)cc2c1,0,40,0,0,0
N#Cc1ccc(OCC(=O)Nc2ccccc2NS(=O)(=O)c2cccs2)cc1,0,0,53,0,+
CCOC(=O)CNc1c(-c2ccc(O)cc2)nc2ccc(Cl)cn12,0,0,79.5,0,+
COCCN1CCCc2nc(-c3ccc(F)cc3)ccc21,-,-,-,0,-
COc1cc(/C=N/NC(=O)CSc2n[nH]c(=O)[nH]c2=O)cc(OC)c1O,0,0,0,0,+
Cc1[nH]n(C2=NCCS2)c(=O)c1N=Nc1ccccc1,0,40.2,0,0,0
COC(=O)c1ccc(C(=O)OC)c(NC(=O)CSc2n[nH]c(N)n2)c1,-,0,-,0,-
CCCCn1c(=O)nc2n(-c3ccccc3C)c3ccccc3cc-2c1=O,0,0,0,0,0
Nc1nc(N)c(N=Nc2ccccc2)c(=O)[nH]1,-,0,-,0,-
COc1ccc2c(c1OC)C(=O)OC2,0,0,0,0,0
CC1OC2(C)OC(=N)C1(C#N)C(C#N)(C#N)C2c1ccccc1 (stereo not given),0,0,?,0,0
COc1ccc(C2CC(=O)C(c3ccc(C#N)cc3)=CN2Cc2ccccc2)cc1 (stereo not given),-,-,-,0,-
COC(=O)C1=C(C)N(C)C(=NCc2ccc3c(c2)OCO3)NC1c1cccc(F)c1 (stereo not given),-,-,-,0,-
O=C(COC(=O)CCCOc1ccc(Cl)cc1Cl)Nc1cccc(Cl)c1,0,0,0,0,0
CC(=O)C1=C(C)NC(SCC(=O)c2ccc(F)cc2)=C(C#N)C1c1ccco1 (stereo not given),0,0,0,0,0
O=[N+]([O-])c1ccc(/C=[N+](\[O-])[C@@H]2CCCC[C@@H]2/[N+]([O-])=C/c2ccc([N+](=O)[O-])o2)o1,-,0,81.0,0,+
Cc1ccc(Cl)cc1NC(=O)N(C)CCOC(=O)Nc1cccc(Cl)c1,-,-,-,0,-
COc1ccc2c(c1)c1nc3ccccc3nc1n2CC(=O)OC(C)C,0,0,0,0,+
N#Cc1ccc2nc(-c3ccc(CN4CCC(c5nc6ccccc6[nH]5)CC4)cc3)c(-c3ccccc3)nc2c1,-,-,-,0,-
Cc1ccc2occ(/C=N/O)c(=O)c2c1,0,0,0,0,0
CNC(=S)N/N=C/c1ccc(-c2cccc(C(=O)O)c2)o1,0,0,0,0,0
O=C(COC(=O)c1ccccc1Nc1cccc(C(F)(F)F)c1)NCc1ccco1,0,0,54,0,0
O=C(O)c1ccc2c(c1)CCCN2,0,0,52,0,+
SMILES,RBBP9 inhibitor,PABP1 MLLE inh,eIF4H inh,TCR-CD3 inh,PABP FP inh
C[C@@H]1ON(C)[C@H]2C[C@H]3c4[nH]c5c(-c6ccc(F)cc6)cccc5c4CCN3C(=O)[C@@H]12,-,-,-,0,-
COc1ccc(-n2c(C)cc(/C=C(\C#N)C(=O)NCc3ccco3)c2C)cc1,0,0,0,0,+
Cc1cc(=O)n2[nH]c(-c3ccsc3-n3c(C)ccc3C)cc2n1,0,0,75,0,+
Cc1ccc(C(=O)NC(=S)NNS(=O)(=O)c2ccccc2)cc1,0,41,0,0,0
N#C/C(=C(/O)CCl)c1nc2ccccc2[nH]1,0,0,?,0,+
CC(C(=O)O)n1ncc2ccccc2c1=O (stereo not given),0,0,0,0,0
O=C(O)c1cccc(-c2ccc(/C=N/NC(=O)C3COc4ccccc4O3)o2)c1 (stereo not given),0,0,71.9,0,0
COC(=O)/C=c1/s/c(=C(\C#N)C(=O)NCc2ccco2)n(-c2ccc(C)cc2)c1=O,0,0,101.4,0,+
